Data: ChEMBL document CHEMBL4152234, “Aminobenzothiazole derivatives stabilize the thermolabile p53 cancer mutant Y220C and show anticancer activity in p53-Y220C cell lines” (Eur J Med Chem, 2018)
Activity calls are given as the source filed them. The calls are words filed in the database; no cut-off is given here.

Tests used:
[1] = system: Cellular tumor antigen p53 (Homo sapiens), P04637 [Y220C]; assay: Activation of p53 Y220C mutant in human NUGC3 cells assessed as change in ATM mRNA level at 60 uM after 18 hrs by RT-PCR method relative to control; format: cell-based
In short: (§1)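 p53 signalling qPCR array covering 84 genes. Cells were exposed for 18 h, with 0.5% DMSO in both compound and control samples. Total RNA was extracted and purified. Fold-changes were calculated by ΔΔCt using β2-microglobulin (B2M) as the housekeeping gene. Two independent biological replicates were run per cell line.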

[2] = target: T1, Cellular tumor antigen p53 (Homo sapiens, UniProt P04637); assay: Activation of p53 in human NUGC4 cells assessed as change in MLH1 mRNA level at 60 uM after 18 hrs by RT-PCR method relative to control; format: cell-based; settings: read-out: FC
In short: (§2)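 p53 signaling qPCR array of 84 p53-pathway genes. Cells were treated in 6-well plates for 18 h with 0.5% DMSO in compound and control samples. Total RNA was extracted and fold-changes were obtained by the ΔΔCt method against untreated control, with β2-microglobulin (B2M) as housekeeping gene. Two independent biological replicates per cell line.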

[3] = target: T1, Cellular tumor antigen p53; assay: Activation of p53 in human NUGC4 cells assessed as change in KRAS mRNA level at 60 uM after 18 hrs by RT-PCR method relative to control; format: cell-based; settings: read-out: FC; in short: as §2
[4] = system: Cellular tumor antigen p53 (Homo sapiens), P04637 [Y220C]; assay: Activation of p53 Y220C mutant in human NUGC3 cells assessed as change in BAI1 mRNA level at 60 uM after 18 hrs by RT-PCR method relative to control; format: cell-based; in short: as §1
[5] = system: Cellular tumor antigen p53 (Homo sapiens), P04637 [Y220C]; assay: Activation of p53 Y220C mutant in human NUGC3 cells assessed as change in DNMT1 mRNA level at 60 uM after 18 hrs by RT-PCR method relative to control; format: cell-based; in short: as §1
[6] = system: Cellular tumor antigen p53 (Homo sapiens), P04637 [Y220C]; assay: Activation of p53 Y220C mutant in human NUGC3 cells assessed as change in HDAC1 mRNA level at 60 uM after 18 hrs by RT-PCR method relative to control; format: cell-based; in short: as §1
[7] = system: Cellular tumor antigen p53 (Homo sapiens), P04637 [Y220C]; assay: Activation of p53 Y220C mutant in human NUGC3 cells assessed as change in F0X03 mRNA level at 60 uM after 18 hrs by RT-PCR method relative to control; format: cell-based; in short: as §1
[8] = system: Cellular tumor antigen p53 (Homo sapiens), P04637 [Y220C]; assay: Activation of p53 Y220C mutant in human HuH7 cells assessed as increase in Bax mRNA level at 30 uM after 18 hrs by RT-PCR method; format: cell-based
In short: (§3)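 Real-time PCR. Cells were treated for 18 h, with 0.5% DMSO in both compound and control samples. Relative mRNA levels were quantified by the ΔΔCt method as fold-change against the untreated sample. Each sample was measured in triplicate, and data are given as mean ± SEM with an unpaired t-test.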

[9] = system: Cellular tumor antigen p53 (Homo sapiens), P04637 [Y220C]; assay: Activation of p53 Y220C mutant in human NUGC3 cells assessed as change in TP73 mRNA level at 60 uM after 18 hrs by RT-PCR method relative to control; format: cell-based
In short: (§4)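 p53 signalling qPCR array covering 84 p53 pathway genes. Cells were exposed for 18 h, and compound and control wells both held 0.5% DMSO. Total RNA was extracted and purified. Fold-changes were calculated by the ΔΔCt method against the untreated sample, with β2-microglobulin (B2M) as the housekeeping gene. Each cell line was run in two independent biological replicates.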

[10] = system: Cellular tumor antigen p53 (Homo sapiens), P04637 [Y220C]; assay: Activation of p53 Y220C mutant in human NUGC3 cells assessed as change in NFKB1 mRNA level at 60 uM after 18 hrs by RT-PCR method relative to control; format: cell-based; in short: as §4
[11] = system: Cellular tumor antigen p53 (Homo sapiens), P04637 [Y220C]; assay: Activation of p53 Y220C mutant in human NUGC3 cells assessed as change in PTTG1 mRNA level at 60 uM after 18 hrs by RT-PCR method relative to control; format: cell-based; in short: as §4
[12] = target: T1, Cellular tumor antigen p53; assay: Activation of p53 in human NUGC4 cells assessed as change in CCNG1 mRNA level at 60 uM after 18 hrs by RT-PCR method relative to control; format: cell-based; settings: read-out: FC; in short: as §2
[13] = system: Cellular tumor antigen p53 (Homo sapiens), P04637 [Y220C]; assay: Activation of p53 Y220C mutant in human NUGC3 cells assessed as change in CDK1 mRNA level at 60 uM after 18 hrs by RT-PCR method relative to control; format: cell-based; in short: as §1
[14] = system: Cellular tumor antigen p53 (Homo sapiens), P04637 [Y220C]; assay: Activation of p53 Y220C mutant in human NUGC3 cells assessed as change in GADD45A mRNA level at 60 uM after 18 hrs by RT-PCR method relative to control; format: cell-based; in short: as §1
[15] = system: Huh-7; assay: Upregulation of BAX mRNA level in p53 Y220C mutant knockout human HuH7 cells at 30 uM after 18 hrs by RT-PCR method; format: functional, cell-based
[16] = system: Cellular tumor antigen p53 (Homo sapiens), P04637 [Y220C]; assay: Activation of p53 Y220C mutant in human NUGC3 cells assessed as change in ATR mRNA level at 60 uM after 18 hrs by RT-PCR method relative to control; format: cell-based; in short: as §1
[17] = system: Cellular tumor antigen p53 (Homo sapiens), P04637 [Y220C]; assay: Activation of p53 Y220C mutant in human NUGC3 cells assessed as change in BRCA2 mRNA level at 60 uM after 18 hrs by RT-PCR method relative to control; format: cell-based; in short: as §1
[18] = target: T1, Cellular tumor antigen p53; assay: Activation of p53 in human NUGC4 cells assessed as change in CDK1 mRNA level at 60 uM after 18 hrs by RT-PCR method relative to control; format: cell-based; settings: read-out: FC; in short: as §2
[19] = target: T1, Cellular tumor antigen p53; assay: Activation of p53 in human NUGC4 cells assessed as change in CDK4 mRNA level at 60 uM after 18 hrs by RT-PCR method relative to control; format: cell-based; settings: read-out: FC; in short: as §2
[20] = system: Cellular tumor antigen p53 (Homo sapiens), P04637 [Y220C]; assay: Activation of p53 Y220C mutant in human NUGC3 cells assessed as change in PIDD1 mRNA level at 60 uM after 18 hrs by RT-PCR method relative to control; format: cell-based; in short: as §4
[21] = target: T1, Cellular tumor antigen p53; assay: Activation of p53 in human NUGC4 cells assessed as change in GML mRNA level at 60 uM after 18 hrs by RT-PCR method relative to control; format: cell-based; settings: read-out: FC; in short: as §2
[22] = system: Huh-7; assay: Upregulation of MDM2 mRNA level in p53 Y220C mutant knockout human HuH7 cells at 30 uM after 18 hrs by RT-PCR method; format: functional, cell-based
[23] = system: Cellular tumor antigen p53 (Homo sapiens), P04637 [Y220C]; assay: Activation of p53 Y220C mutant in human HuH7 cells assessed as increase in NOXA mRNA level at 30 uM after 18 hrs by RT-PCR method; format: cell-based; in short: as §3
[24] = target: T1, Cellular tumor antigen p53; assay: Activation of p53 in human NUGC4 cells assessed as change in CRADD mRNA level at 60 uM after 18 hrs by RT-PCR method relative to control; format: cell-based; settings: read-out: FC; in short: as §2
[25] = system: Cellular tumor antigen p53 (Homo sapiens), P04637 [Y220C]; assay: Activation of p53 Y220C mutant in human NUGC3 cells assessed as change in TNFRSF10B mRNA level at 60 uM after 18 hrs by RT-PCR method relative to control; format: cell-based; in short: as §4
[26] = system: Cellular tumor antigen p53 (Homo sapiens), P04637 [Y220C]; assay: Activation of p53 Y220C mutant in human NUGC3 cells assessed as change in CDK4 mRNA level at 60 uM after 18 hrs by RT-PCR method relative to control; format: cell-based; in short: as §1
[27] = target: T1, Cellular tumor antigen p53; assay: Activation of p53 in human NUGC4 cells assessed as change in CCNH mRNA level at 60 uM after 18 hrs by RT-PCR method relative to control; format: cell-based; settings: read-out: FC; in short: as §2
[28] = system: Cellular tumor antigen p53 (Homo sapiens), P04637 [Y220C]; assay: Activation of p53 Y220C mutant in human NUGC3 cells assessed as change in CASP2 mRNA level at 60 uM after 18 hrs by RT-PCR method relative to control; format: cell-based; in short: as §1

- fold change (FC) [1]: 0.9
- fold induction at 60 µM [2]: 1
- fold induction at 60 µM [3]: 0.9
- fold change (FC) [4]: 1.5
- fold change (FC) [5]: 1.2
- fold change (FC) [6]: 0.6
- fold change (FC) [7]: 2
- Activity [8]: Active
- fold change (FC) [9]: 1.2
- fold change (FC) [10]: 1.5
- fold change (FC) [11]: 1.5
- fold induction at 60 µM [12]: 1
- fold change (FC) [13]: 1.5
- fold change (FC) [14]: 2.2
- fold change (FC) [16]: 1
- fold change (FC) [17]: 0.9
- fold induction at 60 µM [18]: 0.8
- fold induction at 60 µM [19]: 0.8
- fold change (FC) [20]: 1.2
- fold induction at 60 µM [21]: 1.9
- Activity [23]: Active
- fold induction at 60 µM [24]: 0.8
- fold change (FC) [25]: 1.8
- fold change (FC) [26]: 1.3
- fold induction at 60 µM [27]: 0.9
- fold change (FC) [28]: 1.1
SMILES: CCNC(=O)c1c(O)c(I)c(-n2cccc2)c2sc(N(CC)CC)nc12
- Activity [15]: inactive
- Activity [22]: inactive
